Results reported in ChEMBL document CHEMBL2029271, “Design and synthesis of cannabinoid receptor 1 antagonists for peripheral selectivity” (J Med Chem, 2012).

Assays:
[1] = species: Homo sapiens; assay: Selectivity ratio of Ki for CB2 receptor to Ki for human CB1 receptor
[2] = test system: MDCK; assay: Permeability from apical to basal side of MDCK cells expressing human mdr1 gene; format: ADME, cell-based, Canis lupus familiaris; settings: dog
Method in brief: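 MDCK-mdr1 cells grown 4 days to confluence on Transwell-type filters in DMEM/F12 with 10% FBS and antibiotics. Compound added apically at 3.16 μM in HBSS with 25 mM D-glucose, HEPES-buffered to pH 7.4; 1 hr at 37°C. Apical and basal samples collected and analysed by LC-MS/MS (MRM).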

[3] = Metabolic stability in human hepatic S9 fraction assessed as compound remaining at 10 uM after 120 mins; format: ADME, Liver; settings: s9, 2 h
Method in brief: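 Human hepatic S9 (1 mg/ml) with 10 μM final compound in 50 mM potassium phosphate pH 7.4, 3 mM MgCl2, NADPH regenerating system (NADP 1 mM, glucose-6-phosphate 5 mM, G6PDH 1 unit/ml). Triplicates sampled at 0, 15, 30, 60, 120 min; stopped with 3 volumes acetonitrile; LC-MS/MS (MRM) against matrix standard curves; % parent remaining at 120 min.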

[4] = test system: Plasma; assay: Metabolic stability in human plasma assessed as compound remaining at 10 uM preincubated for 5 mins measured after 60 mins; format: ADME, cell-free; settings: 1 h
Method in brief: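 Human plasma, 1 ml per sample at 37°C, 5 min pre-incubation, then compound at 10 μM final, sampled at 0, 30 and 60 min. Reactions stopped with acetonitrile; LC-MS/MS (MRM) quantitation with standards in blank matrix; % parent remaining at 60 min.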

[5] = target: T1, Cannabinoid receptor 1 (Homo sapiens, UniProt P21554); settings: CHO-K1
T1 sequence (P21554 whole entry): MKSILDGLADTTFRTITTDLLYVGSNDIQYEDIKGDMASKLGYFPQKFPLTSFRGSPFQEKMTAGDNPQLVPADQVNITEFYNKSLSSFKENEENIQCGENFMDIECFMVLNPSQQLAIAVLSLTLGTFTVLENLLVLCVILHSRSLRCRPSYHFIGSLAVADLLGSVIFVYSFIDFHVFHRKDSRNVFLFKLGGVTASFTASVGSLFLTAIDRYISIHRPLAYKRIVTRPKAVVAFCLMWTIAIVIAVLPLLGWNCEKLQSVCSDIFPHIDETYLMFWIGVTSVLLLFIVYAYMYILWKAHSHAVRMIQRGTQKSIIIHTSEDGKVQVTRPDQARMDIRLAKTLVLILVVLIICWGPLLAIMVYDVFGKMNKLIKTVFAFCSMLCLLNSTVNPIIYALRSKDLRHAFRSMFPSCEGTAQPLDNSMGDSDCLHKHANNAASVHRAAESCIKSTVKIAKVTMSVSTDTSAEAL

[6] = target: T1, Cannabinoid receptor 1; assay: biochemical; format: cell-based, CHO-K1
[7] = target: Cannabinoid receptor 2 (Homo sapiens, UniProt P34972); assay: Displacement of [3H]CP55940 from CB2 receptor expressed in CHO-K1 cells; format: cell-based
Cannabinoid receptor 2, sequence (P34972 whole entry): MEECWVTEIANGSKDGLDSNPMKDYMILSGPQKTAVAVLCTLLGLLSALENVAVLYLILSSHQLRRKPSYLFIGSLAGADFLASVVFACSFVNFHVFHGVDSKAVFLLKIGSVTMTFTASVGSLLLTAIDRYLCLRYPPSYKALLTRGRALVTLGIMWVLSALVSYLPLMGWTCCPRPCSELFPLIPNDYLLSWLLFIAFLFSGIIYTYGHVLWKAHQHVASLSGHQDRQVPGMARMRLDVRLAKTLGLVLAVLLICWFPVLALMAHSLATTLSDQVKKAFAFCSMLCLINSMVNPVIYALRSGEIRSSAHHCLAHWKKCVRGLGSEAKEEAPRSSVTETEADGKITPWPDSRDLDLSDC

[8] = (§1) Plasma concentration in Sprague-Dawley rat at 10 mg/kg, po after 30 mins; format: ADME, organism-based; design: dose 10 mg/kg, route oral; settings: Sprague-Dawley, plasma
Method in brief: (§2)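 Orally dosed male Sprague Dawley rats (7–8 weeks; 10 mg/kg in corn oil) sampled by tail vein at 30 minutes. Plasma acetonitrile-precipitated with reserpine internal standard; supernatant injected undiluted for LC-MS/MS, with standards in blank plasma.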

[9] = Plasma concentration in Sprague-Dawley rat at 10 mg/kg, po after 60 mins; format: ADME, organism-based; design: dose 10 mg/kg, route oral
Method in brief: (§3)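 Male Sprague Dawley rats, 7–8 weeks old, dosed 10 mg/kg orally (corn oil) or ip (1:1:18 ethanol:cremophor:saline). Plasma collected 1 hour post-dose, acetonitrile-precipitated with reserpine internal standard, supernatant diluted in 50:50 methanol:water, quantified by LC-MS/MS against standards in blank plasma.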

[10] = Plasma concentration in Sprague-Dawley rat at 10 mg/kg, ip after 60 mins; format: ADME, organism-based; design: dose 10 mg/kg, route intraperitoneal; method in brief: as §3
[11] = test system: Brain; assay: (§4) Drug uptake in Sprague-Dawley rat brain at 10 mg/kg, po after 60 mins; format: ADME, organism-based; design: dose 10 mg/kg, route oral; settings: in vivo, 1 h, BLD = below limit of detection
Method in brief: (§5)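 Male Sprague Dawley rats, 7–8 weeks old, given 10 mg/kg orally (corn oil) or ip (1:1:18 ethanol:cremophor:saline). Brain taken 1 hour post-dose; left lobe homogenized in 50:50 ethanol:water, protein-precipitated with acetonitrile plus reserpine internal standard, analysed by LC-MS/MS against standards in blank brain homogenate.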

[12] = Drug uptake in Sprague-Dawley rat brain at 10 mg/kg, ip after 60 mins; format: ADME, organism-based; design: dose 10 mg/kg, route intraperitoneal; settings: read-out: Drug uptake; method in brief: as §5
[13] = test system: Nucleic Acid; assay: Ratio of drug level in brain to plasma in Sprague-Dawley rat at 10 mg/kg, ip after 60 mins; format: ADME, organism-based; design: dose 10 mg/kg, route intraperitoneal; settings: 1 h
Method in brief: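 Male Sprague Dawley rats, 7–8 weeks, given 10 mg/kg ip in 1:1:18 ethanol:cremophor:saline; plasma and brain taken at 1 h. Plasma and left-lobe brain homogenate (50:50 ethanol:water) protein-precipitated with acetonitrile, reserpine internal standard; LC-MS/MS MRM vs standards in blank matrices; brain:plasma concentration ratio.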

[14] = as §4; format: ADME, organism-based; design: dose 10 mg/kg, route oral; settings: Sprague-Dawley, brain, read-out: Drug uptake; method in brief: as §5
[15] = test system: Nucleic Acid; assay: Ratio of drug level in brain to plasma in Sprague-Dawley rat at 10 mg/kg, po after 60 mins; format: ADME, organism-based; design: dose 10 mg/kg, route oral; settings: 1 h
Method in brief: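 Male Sprague Dawley rats, 7–8 weeks, dosed orally at 10 mg/kg in corn oil; plasma and brain collected 1 h post-dose (tail-vein blood also at 30 min). Acetonitrile precipitation with reserpine internal standard, brain left lobe homogenized in 50:50 ethanol:water; LC-MS/MS MRM with blank-matrix standards; brain:plasma concentration ratio.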

[16] = target: T1, Cannabinoid receptor 1; assay: biochemical
[17] = test system: Plasma; assay: as §1; format: ADME, organism-based; design: dose 10 mg/kg, route oral; settings: in vivo, 0.5 h, BLD = below limit of detection; method in brief: as §2
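Throughout, for Ke: antagonism measured as blockade of CP55940-evoked intracellular Ca2+ rise, read fluorometrically, in cells additionally carrying Galphaq16.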

Ki [16] | Structure (SMILES) | Ratio Ki [1] | permeability [2] | Stability [3] | Stability [4] | Ke [5] | Ki [6] | Ki [7] | concentration at 0.5 h [8] | concentration at 1 h [9] | concentration at 1 h [10] | Drug uptake [11] | concentration at 1 h [12] | BPR [13] | concentration at 1 h [14] | BPR [15] | Cp [17]
– | Cc1c(C(=O)N2CCC(NC(=O)OC(C)(C)C)(c3ccccc3)CC2)nn(-c2ccc(Cl)cc2Cl)c1-c1ccc(Cl)cc1 | 49.9 | < 1% | 88% | > 90% | 20.2 nM | – | – | – | – | – | – | – | – | – | – | –
– | Cc1c(C(=O)N2CCC(NC(=O)NCc3ccccc3)(c3ccccc3)CC2)nn(-c2ccc(Cl)cc2Cl)c1-c1ccc(Cl)cc1 | 398 | < 1% | 18% | 82% | 2.1 nM | 43 nM | 17100 nM | – | – | – | – | – | – | – | – | –
– | Cc1c(C(=O)N2CCC(NC(=O)NC(C)(C)C)(c3ccccc3)CC2)nn(-c2ccc(Cl)cc2Cl)c1-c1ccc(Cl)cc1 | 425 | < 1% | 88% | > 90% | 2.4 nM | – | 20000 nM | 3.72 ng/mL | 10.3 ng/mL | 386 ng/mL | BLD | 12.4 ng/mL | 0.032 | – | – | –
– | Cc1c(C(=O)NC2CCN(C(=O)NC(C)(C)C)CC2)nn(-c2ccc(Cl)cc2Cl)c1-c1ccc(Cl)cc1 | 228 | < 1% | – | 71% | 78 nM | 14.7 nM | 3350 nM | 5.08 ng/mL | 28 ng/mL | 67.4 ng/mL | – | 25.5 ng/mL | 0.379 | 4.46 ng/mL | 0.16 | –
0.4 nM | Cc1c(C(=O)N2CCC(C(N)=O)(c3ccccc3)CC2)nn(-c2ccc(Cl)cc2Cl)c1-c1ccc(Cl)cc1 | 1600 | 8% | – | – | 0.4 nM | – | – | – | – | – | – | – | – | – | – | –
– | Cc1c(C(=O)NC2CCN(C(=O)OC(C)(C)C)CC2)nn(-c2ccc(Cl)cc2Cl)c1-c1ccc(Cl)cc1 | 878 | < 1% | > 90% | > 90% | 4.7 nM | 2.9 nM | 2510 nM | – | 13.2 ng/mL | 197 ng/mL | BLD | 4.2 ng/mL | 0.0214 | – | – | BLD
